Measurements from ChEMBL document CHEMBL1255475, “Mutant prevention concentrations of four carbapenems against gram-negative rods” (2010).
≈ marks a conversion by molar mass, not a printed value.

Assays:
Format in all cases: functional
[1] = system: Escherichia coli; assay: Antibacterial activity against beta-lactamase-negative Escherichia coli E347 incubated up to 7 days by agar dilution method; conditions: E347, 168 h
[2] = system: Klebsiella pneumoniae; assay: Antibacterial activity against beta-lactamase-positive ESBL-negative Klebsiella pneumoniae E473 assessed as mutant prevention concentration after overnight incubation
In short: (§1)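 Overnight growth on blood trypticase soy agar (35°C, air) was resuspended in 0.9% saline and counted on drug-free Mueller-Hinton agar. […] Colonies were retested by agar dilution to confirm mutants. MPC was the lowest concentration preventing resistant-mutant growth.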

[3] = system: Escherichia coli; assay: Antibacterial activity against beta-lactamase-negative Escherichia coli E408 assessed as mutant prevention concentration after overnight incubation
[4] = system: Klebsiella pneumoniae; assay: Antibacterial activity against beta-lactamase-positive ESBL-negative Klebsiella pneumoniae E511 assessed as mutant prevention concentration after overnight incubation; in short: as §1
[5] = system: Klebsiella pneumoniae; assay: Antibacterial activity against beta-lactamase-negative Klebsiella pneumoniae E417 assessed as mutant prevention concentration after overnight incubation
[6] = system: Escherichia coli; assay: Antibacterial activity against beta-lactamase-negative Escherichia coli E345 assessed as mutant prevention concentration after overnight incubation
[7] = system: Klebsiella pneumoniae; assay: Antibacterial activity against beta-lactamase-negative Klebsiella pneumoniae E360 incubated up to 7 days by agar dilution method; conditions: E360, 168 h
[8] = system: Escherichia coli; assay: Antibacterial activity against beta-lactamase-positive ESBL-negative Escherichia coli E484 assessed as mutant prevention concentration after overnight incubation; in short: as §1
[9] = system: Klebsiella pneumoniae; assay: Antibacterial activity against beta-lactamase-negative Klebsiella pneumoniae E358 assessed as mutant prevention concentration after overnight incubation
[10] = system: Escherichia coli; assay: Antibacterial activity against beta-lactamase-positive ESBL-positive Escherichia coli E450 incubated up to 7 days by agar dilution method; conditions: E450, 168 h
In short: (§2)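 MIC by CLSI agar dilution, with quality-control strains in each run. Beta-lactamase status was set by 30 μg cefazolin Kirby-Bauer disk diffusion. ESBL status was set by cefotaxime and ceftazidime disks (30 μg) with and without clavulanic acid (10 μg).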

[11] = system: Klebsiella pneumoniae; assay: Antibacterial activity against beta-lactamase-positive ESBL-positive Klebsiella pneumoniae E476 incubated up to 7 days by agar dilution method; conditions: E476, 168 h
[12] = system: Escherichia coli; assay: Antibacterial activity against beta-lactamase-negative Escherichia coli E350 […] by agar dilution method
[13] = system: Klebsiella pneumoniae; assay: Antibacterial activity against beta-lactamase-negative Klebsiella pneumoniae E359 incubated up to 7 days by agar dilution method; conditions: E359, 168 h
[14] = system: Klebsiella pneumoniae; assay: Antibacterial activity against beta-lactamase-negative Klebsiella pneumoniae E420 assessed as mutant prevention concentration after overnight incubation; in short: as §1
[15] = system: Klebsiella pneumoniae; assay: Antibacterial activity against beta-lactamase-positive ESBL-positive Klebsiella pneumoniae E478 incubated up to 7 days by agar dilution method; conditions: E478, 168 h
[16] = system: Klebsiella pneumoniae; assay: Antibacterial activity against beta-lactamase-positive ESBL-positive Klebsiella pneumoniae E475 incubated up to 7 days by agar dilution method; conditions: E475, 168 h
[17] = system: Escherichia coli; assay: Antibacterial activity against beta-lactamase-negative Escherichia coli E409 assessed as mutant prevention concentration after overnight incubation
[18] = system: Escherichia coli; assay: Antibacterial activity against beta-lactamase-positive ESBL-negative Escherichia coli E430 incubated up to 7 days by agar dilution method; conditions: E430, 168 h; in short: as §2
[19] = system: Escherichia coli; assay: Antibacterial activity against beta-lactamase-positive ESBL-positive Escherichia coli E452 incubated up to 7 days by agar dilution method; conditions: E452, 168 h; in short: as §2
[20] = system: Klebsiella pneumoniae; assay: Antibacterial activity against beta-lactamase-negative Klebsiella pneumoniae E418 incubated up to 7 days by agar dilution method; conditions: E418, 168 h
[21] = system: Klebsiella pneumoniae; assay: Antibacterial activity against beta-lactamase-positive ESBL-negative Klebsiella pneumoniae E480 incubated up to 7 days by agar dilution method; conditions: E480, 168 h
[22] = system: Klebsiella pneumoniae; assay: Antibacterial activity against beta-lactamase-positive ESBL-positive Klebsiella pneumoniae E457 incubated up to 7 days by agar dilution method; conditions: E457, 168 h; in short: as §2
[23] = system: Escherichia coli; assay: Antibacterial activity against beta-lactamase-positive ESBL-positive Escherichia coli E458 incubated up to 7 days by agar dilution method; conditions: E458, 168 h; in short: as §2
[24] = system: Klebsiella pneumoniae; assay: Antibacterial activity against beta-lactamase-positive ESBL-positive Klebsiella pneumoniae E476 assessed as mutant prevention concentration after overnight incubation; in short: as §1
[25] = system: Klebsiella pneumoniae; assay: Antibacterial activity against beta-lactamase-negative Klebsiella pneumoniae E362 assessed as mutant prevention concentration after overnight incubation
[26] = system: Escherichia coli; assay: Antibacterial activity against beta-lactamase-negative Escherichia coli E409 […] by agar dilution method
[27] = system: Escherichia coli; assay: Antibacterial activity against beta-lactamase-positive ESBL-positive Escherichia coli E451 assessed as mutant prevention concentration after overnight incubation; in short: as §1
[28] = system: Klebsiella pneumoniae; assay: Antibacterial activity against beta-lactamase-negative Klebsiella pneumoniae E359 assessed as mutant prevention concentration after overnight incubation
[29] = system: Escherichia coli; assay: Antibacterial activity against beta-lactamase-positive ESBL-negative Escherichia coli E483 […] by agar dilution method
[30] = system: Klebsiella pneumoniae; assay: Antibacterial activity against beta-lactamase-positive ESBL-negative Klebsiella pneumoniae E480 assessed as mutant prevention concentration after overnight incubation; in short: as §1
[31] = system: Klebsiella pneumoniae; assay: Antibacterial activity against beta-lactamase-positive ESBL-positive Klebsiella pneumoniae E453 incubated up to 7 days by agar dilution method; conditions: E453, 168 h; in short: as §2

SMILES: C[C@@H](O)[C@H]1C(=O)N2C(C(=O)O)=C(S[C@@H]3CN[C@H](C(=O)Nc4cccc(C(=O)O)c4)C3)[C@H](C)[C@H]12
- MIC [1]: 0.008 µg/mL (≈ 0.0168 µM)
- MPC [2]: 32 µg/mL
- MPC [3]: 0.06 µg/mL
- MPC [4]: 64 µg/mL
- MPC [5]: 0.016 µg/mL
- MPC [6]: 0.03 µg/mL
- MIC [7]: 0.008 µg/mL (≈ 0.0168 µM)
- MPC [8]: 128 µg/mL
- MPC [9]: 0.03 µg/mL
- MIC [10]: 0.03 µg/mL (≈ 0.0631 µM)
- MIC [11]: 8 µg/mL (≈ 16.8 µM)
- MIC [12]: 0.016 µg/mL (≈ 0.0336 µM)
- MIC [13]: 0.016 µg/mL (≈ 0.0336 µM)
- MPC [14]: 0.03 µg/mL
- MIC [15]: 8 µg/mL (≈ 16.8 µM)
- MIC [16]: 8 µg/mL (≈ 16.8 µM)
- MPC [17]: 0.125 µg/mL
- MIC [18]: 0.06 µg/mL (≈ 0.126 µM)
- MIC [19]: 0.03 µg/mL (≈ 0.0631 µM)
- MIC [20]: 0.06 µg/mL (≈ 0.126 µM)
- MIC [21]: 8 µg/mL (≈ 16.8 µM)
- MIC [22]: 0.03 µg/mL (≈ 0.0631 µM)
- MIC [23]: 0.03 µg/mL (≈ 0.0631 µM)
- MPC [24]: 32 µg/mL
- MPC [25]: 0.06 µg/mL
- MIC [26]: 0.016 µg/mL (≈ 0.0336 µM)
- MPC [27]: 1 µg/mL
- MPC [28]: 0.03 µg/mL
- MIC [29]: 4 µg/mL (≈ 8.41 µM)
- MPC [30]: 32 µg/mL
- MIC [31]: 0.5 µg/mL (≈ 1.05 µM)
